From ChEMBL document CHEMBL1124778, “Synthesis and biological evaluation of prodrugs of zidovudine” (J Med Chem, 1990)

Columns and labels:
[1] = Evaluated for Partition coefficient in n-octanol and phosphate buffer pH 7.4; format: physicochemical; settings: octanol/water
Summary of the method: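 Ester solutions in n-octanol equilibrated with phosphate buffer (0.2 M, pH 7.4) at room temperature. Partition coefficient derived from the distribution between the two phases.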

[2] = In vitro time required for 50% hydrolysis at 37 degree Celsius upon incubation in human plasma; format: functional, cell-free
Summary of the method: (§1)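 Ester (10 mg/mL DMSO stock, diluted 1:100) incubated at 37 °C in human plasma or in rat hepatic microsomes (15.5 mg protein/mL solution). Samples taken over 0–4 h and quenched in ice-cold methanol. Remaining ester quantified by reverse-phase HPLC. t1/2 = time to 50% hydrolysis.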

[3] = In vitro time required for 50% hydrolysis at 37 degree Celsius upon incubation in rat hepatic microsomes; format: functional; settings: Liver; summary of the method: as §1
H9 = test: Evaluated in vitro for the concentration required to produce 50% inhibition of proliferation of H9 lymphocytes; format: functional, cell-based; settings: Homo sapiens
Summary of the method: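 H9 lymphoblastoid cells grown in RPMI 1640 with 15% FBS, penicillin/streptomycin and 2 mM L-glutamine at 37 °C under 5% CO2. Viability read by trypan blue dye exclusion. IC50 taken as the concentration giving 50% inhibition of proliferation.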

[4] = test system: Human immunodeficiency virus 1; test: Evaluated in vitro for the concentration required to produce 50% inhibition of replication of HIV-1; format: functional, organism-based

| PC [1] | IC50 [4] [µM] | SMILES | T1/2 [2] [min] | T1/2 [3] [min] | IC50 (H9) [µM] |
| --- | --- | --- | --- | --- | --- |
| 3.3 | 0.11 | Cc1cn([C@H]2C[C@H](N=[N+]=[N-])[C@@H](COC(=O)C(N)Cc3ccccc3)O2)c(=O)[nH]c1=O.O=C(O)C(F)(F)F (stereo partly drawn) | 20 | 30 | 350 |
| 17.9 | 0.2 | CC1=C(/C=C/C(C)=C/C=C/C(C)=C/C(=O)OC[C@H]2O[C@@H](n3cc(C)c(=O)[nH]c3=O)C[C@@H]2N=[N+]=[N-])C(C)(C)CCC1 | 120 | 60 | 25 |
| 1.6 | – | Cc1cn([C@H]2C[C@H](N=[N+]=[N-])[C@@H](COC(=O)c3cccnc3)O2)c(=O)[nH]c1=O | 10 | 30 | – |
| 7.2 | 0.05 | Cc1cn([C@H]2C[C@H](N=[N+]=[N-])[C@@H](COC(=O)C3=CN(C)C=CC3)O2)c(=O)[nH]c1=O | > 240 | 110 | 336 |
| 0.01 | – | Cc1cn([C@H]2C[C@H](N=[N+]=[N-])[C@@H](COC(=O)C(N)CCCCN)O2)c(=O)[nH]c1=O.O=C(O)C(F)(F)F (stereo partly drawn) | 30 | 14 | 300 |
| 0.94 | 0.11 | Cc1cn([C@H]2C[C@H](N=[N+]=[N-])[C@@H](COC(=O)C(N)Cc3ccc(O)cc3)O2)c(=O)[nH]c1=O.O=C(O)C(F)(F)F (stereo partly drawn) | 60 | 5 | 300 |
| 1.2 | 0.12 | Cc1cn([C@H]2C[C@H](N=[N+]=[N-])[C@@H](CO)O2)c(=O)[nH]c1=O [ZIDOVUDINE] | – | – | 150 |
| 0.12 | – | Cc1cn(C2CC(N=[N+]=[N-])C(COC(=O)CCC(N)C(=O)O)O2)c(=O)[nH]c1=O (stereo not drawn) | 70 | 30 | 320 |
| 2.2 | – | Cc1cn([C@H]2C[C@H](N=[N+]=[N-])[C@@H](COC(=O)CN3CCOCC3)O2)c(=O)[nH]c1=O | 12 | 28 | 320 |
| 10.3 | 0.1 | CCC(C)C(N)C(=O)OC[C@H]1O[C@@H](n2cc(C)c(=O)[nH]c2=O)C[C@@H]1N=[N+]=[N-].O=C(O)C(F)(F)F (stereo partly drawn) | > 240 | 19 | 250 |
